Blank lines part the entries; values can stand above or below the compound they belong to. Activity calls are given as the source filed them. No cut-off for these calls is given here.
How the values were obtained:
[1] = biological target: T1, Toll-like receptor 9 (Mus musculus) (UniProt Q9EQU3); test: Activation of mouse TLR9 expressed in HEK293 cells assessed as NF-kappaB level at 1 ug/mL after 18 hrs by reporter gene assay; type: cell-based
T1 sequence (whole entry): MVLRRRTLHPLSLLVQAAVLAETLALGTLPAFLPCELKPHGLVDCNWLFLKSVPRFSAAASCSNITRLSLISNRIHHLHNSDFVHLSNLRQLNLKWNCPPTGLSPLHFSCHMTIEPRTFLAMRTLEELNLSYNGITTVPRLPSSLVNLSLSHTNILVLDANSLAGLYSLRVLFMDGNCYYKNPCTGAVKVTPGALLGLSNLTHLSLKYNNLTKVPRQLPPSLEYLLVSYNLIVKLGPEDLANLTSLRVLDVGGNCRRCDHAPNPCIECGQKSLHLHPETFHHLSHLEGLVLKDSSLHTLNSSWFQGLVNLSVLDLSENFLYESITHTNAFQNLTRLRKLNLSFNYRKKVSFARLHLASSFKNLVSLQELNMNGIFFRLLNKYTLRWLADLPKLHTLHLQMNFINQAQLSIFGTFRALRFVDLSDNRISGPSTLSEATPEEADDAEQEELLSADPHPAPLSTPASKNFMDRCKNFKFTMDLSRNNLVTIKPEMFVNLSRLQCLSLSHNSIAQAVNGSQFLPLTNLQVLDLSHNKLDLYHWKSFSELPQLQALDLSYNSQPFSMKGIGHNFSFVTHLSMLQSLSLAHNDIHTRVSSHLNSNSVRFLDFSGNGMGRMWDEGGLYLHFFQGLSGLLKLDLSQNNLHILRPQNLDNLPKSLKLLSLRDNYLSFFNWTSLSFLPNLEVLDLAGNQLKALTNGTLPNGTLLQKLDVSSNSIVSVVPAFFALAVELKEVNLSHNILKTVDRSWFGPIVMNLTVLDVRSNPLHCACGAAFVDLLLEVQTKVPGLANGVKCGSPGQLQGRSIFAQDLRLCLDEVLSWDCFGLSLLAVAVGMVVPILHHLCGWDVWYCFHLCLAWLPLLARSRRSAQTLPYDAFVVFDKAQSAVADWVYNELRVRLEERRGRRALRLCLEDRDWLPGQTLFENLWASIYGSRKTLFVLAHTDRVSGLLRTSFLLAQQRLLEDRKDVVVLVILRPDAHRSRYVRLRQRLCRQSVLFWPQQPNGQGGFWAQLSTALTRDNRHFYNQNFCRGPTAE
Procedure, shortened: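 HEK293 cells stably expressing mouse TLR9 were transiently transfected with a SEAP reporter for 6 h, then stimulated with ODN at 0.1, 0.3 or 1 μg/mL for 18 h. Reporter expression is given as fold change in NF-κB activity over medium. Representative of two independent experiments.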

J774 = test: Inhibition of 5'-CTATCTGACGTTCTCTGT-3'-activated NF-kappaB activity in mouse J774 cells at 2.5 ug/ml after 1 hr by EMSA; type: cell-based
Procedure, shortened: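 J774 murine macrophages were grown in DMEM with 10% FBS and antibiotics, plated at 5 × 10^6 cells/well, and co-incubated for 1 h with the agonist ODN (0.5 µg/mL) and test ODN (2.5 µg/mL). Nuclear extracts were prepared and NF-κB binding was analysed by EMSA on native polyacrylamide gels with autoradiography.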

Splenocyte [2] = test: Immunostimulatory activity in C57BL/6 mouse splenocytes assessed as induction of IL12 secretion at 2 to 10 ug/ml after 24 hrs by sandwich ELISA; type: functional, cell-based
Procedure, shortened: (§1)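 C57BL/6 splenocytes (mice 5–8 weeks) at 5 × 10^6 cells/mL in RPMI complete medium. ODNs dissolved in PBS were added and the cells incubated at 37 °C for 24 h. Supernatant IL-12 or IL-6 was measured by sandwich ELISA. Runs were done two or three times, in duplicate per concentration.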

Splenocyte [3] = test: Immunostimulatory activity in C57BL/6 mouse splenocytes assessed as induction of IL6 secretion at 2 to 10 ug/ml after 24 hrs by sandwich ELISA; type: functional, cell-based; procedure, shortened: as §1
Splenocyte [4] = test: Inhibition of 5'-CTATCTGACGTTCTCTGT-3'-induced IL6 secretion in C57BL/6 mouse splenocytes at 4 ug/ml after 24 hrs by sandwich ELISA; type: functional, cell-based
Procedure, shortened: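 Splenocytes from 5–8-week C57BL/6 mice, 5 × 10^6 cells/mL in RPMI complete medium, were co-incubated with the TLR9 agonist ODN (1 µg/mL) plus test ODN at 1 or 4 µg/mL, or over a concentration series, at 37 °C for 24 h. Supernatant IL-12 or IL-6 was measured by sandwich ELISA. Runs were done in duplicate, with three independent experiments.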

Mus musculus [5] = test: Immunostimulatory activity in C57BL/6 mouse assessed as induction of MIP-1alpha level in serum at 2 mg/kg, sc after 2 hrs by Luminex multiplex assay; type: functional, organism-based; set-up: dose 2 mg/kg
Procedure, shortened: (§2)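 Female C57BL/6 mice, 5–6 weeks old, n = 3, received a single 2 mg/kg subcutaneous ODN injection in the right flank. Blood was taken by retro-orbital bleeding 2 h later. Naive mice served as baseline. Representative of three experiments.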

Mus musculus [6] = test: Immunostimulatory activity in C57BL/6 mouse assessed as induction of TNFalpha level in serum at 2 mg/kg, sc after 2 hrs by Luminex multiplex assay; type: functional, organism-based; set-up: dose 2 mg/kg; procedure, shortened: as §2
Mus musculus [7] = test: Immunostimulatory activity in C57BL/6 mouse assessed as induction of KC level in serum at 2 mg/kg, sc after 2 hrs by Luminex multiplex assay; type: functional, organism-based; set-up: dose 2 mg/kg; procedure, shortened: as §2
Mus musculus [8] = test: Immunostimulatory activity in C57BL/6 mouse assessed as induction of IL12 level in serum at 2 mg/kg, sc after 2 hrs by sandwich ELISA; type: functional, organism-based; set-up: dose 2 mg/kg; procedure, shortened: as §2
Mus musculus [9] = test: Immunostimulatory activity in C57BL/6 mouse assessed as inhibition of 5'-CTATCTGACGTTCTCTGT-3'-induced IL10 production in serum at 2 mg/kg, sc administered 24 hrs prior to 5'-CTATCTGACGTTCTCTGT-3' challenge measured after 2 hrs by Luminex multiplex assay; type: functional, organism-based; set-up: dose 2 mg/kg
Procedure, shortened: (§3)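 C57BL/6 mice received 2 mg/kg ODN sc in one flank. After 24 h, the TLR9 agonist ODN was given at 0.5 mg/kg sc in the opposite flank. Blood was drawn 2 h later and serum cytokines/chemokines were quantified by Luminex multiplex assay. Percent inhibition was taken against the agonist alone. Representative of three experiments.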

Mus musculus [10] = test: Immunostimulatory activity in C57BL/6 mouse assessed as inhibition of 5'-CTATCTGACGTTCTCTGT-3'-induced MCP1 production in serum at 2 mg/kg, sc administered 24 hrs prior to 5'-CTATCTGACGTTCTCTGT-3' challenge measured after 2 hrs by Luminex multiplex assay; type: functional, organism-based; set-up: dose 2 mg/kg; procedure, shortened: as §3
Mus musculus [11] = test: Immunostimulatory activity in C57BL/6 mouse assessed as inhibition of 5'-CTATCTGACGTTCTCTGT-3'-induced IL12 production in serum at 2 mg/kg, sc administered 24 hrs prior to 5'-CTATCTGACGTTCTCTGT-3' challenge measured after 2 hrs by sandwich ELISA; type: functional; conditions: C57BL/6, sc, route subcutaneous
Procedure, shortened: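 C57BL/6 mice were pretreated sc in the right flank with 2, 5 or 10 mg/kg ODN. After 24 h, the TLR9 agonist ODN was given at 0.5 mg/kg sc in the left flank. Serum IL-12 was measured by ELISA 2 h later. Representative of two experiments.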

- Activity [1]: inactive
SMILES: Cc1cn([C@@H]2O[C@H](COP(=O)(S)O[C@H]3C[C@H](n4ccc(N)nc4=O)O[C@@H]3COP(=O)(S)O[C@H]3C[C@H](n4cc(C)c(=O)[nH]c4=O)O[C@@H]3COP(=O)(S)O[C@H]3C[C@H](n4ccc(N)nc4=O)O[C@@H]3COP(=O)(S)O[C@H]3C[C@H](n4cc(C)c(=O)[nH]c4=O)O[C@@H]3COP(=O)(S)O[C@H]3C[C@H](n4cc(C)c(=O)[nH]c4=O)O[C@@H]3COP(=O)(S)O[C@H]3C[C@H](n4cnc5c(=O)[nH]c(N)nc54)O[C@@H]3COP(=O)(S)O[C@H]3C[C@H](n4ccc(N)nc4=O)O[C@@H]3COP(=O)(S)O[C@H]3C[C@H](n4cnc5c(N)ncnc54)O[C@@H]3COP(=O)(S)O[C@H]3C[C@H](n4cnc5c(=O)[nH]c(N)nc54)O[C@@H]3COP(=O)(S)O[C@H]3C[C@H](n4cc(C)c(=O)[nH]c4=O)O[C@@H]3COP(=O)(S)O[C@H]3C[C@H](n4ccc(N)nc4=O)O[C@@H]3COP(=O)(S)O[C@H]3C[C@H](n4cc(C)c(=O)[nH]c4=O)O[C@@H]3COP(=O)(S)O[C@H]3C[C@H](n4cnc5c(N)ncnc54)O[C@@H]3COP(=O)(S)O[C@H]3C[C@H](n4cc(C)c(=O)[nH]c4=O)O[C@@H]3COP(=O)(S)O[C@@H]3C[C@@H](n4ccc(N)nc4=O)O[C@H]3CO)[C@@H](OP(=O)(S)OC[C@H]3O[C@@H](n4cnc5c(=O)[nH]c(N)nc54)C[C@@H]3OP(=O)(S)OC[C@H]3O[C@@H](n4cc(C)c(=O)[nH]c4=O)C[C@@H]3O)[C@H]2O)c(=O)[nH]c1=O (some centres undefined)
- Activity (J774): Active
- Activity (Splenocyte [2]): Active
- Activity (Splenocyte [3]): Active
- Activity (Splenocyte [4]): Active
- Activity (Mus musculus [5]): inactive
- Activity (Mus musculus [6]): inactive
- Activity (Mus musculus [7]): inactive
- Activity (Mus musculus [8]): inactive
- Activity (Mus musculus [9]): Active
- Activity (Mus musculus [10]): Active
- inhibition in vivo at 2 mg/kg (Mus musculus [11]): 50%

- Activity [1]: inactive
SMILES: COC1[C@H](n2cc(C)c(N)nc2=O)O[C@H](COP(=O)(S)O[C@H]2C[C@H](n3cnc4c(N)ncnc43)O[C@@H]2COP(=O)(S)O[C@H]2C[C@H](n3cnc4c(=O)[nH]c(N)nc43)O[C@@H]2COP(=O)(S)O[C@H]2C[C@H](n3cc(C)c(=O)[nH]c3=O)O[C@@H]2COP(=O)(S)O[C@H]2C[C@H](n3ccc(N)nc3=O)O[C@@H]2COP(=O)(S)O[C@H]2C[C@H](n3cc(C)c(=O)[nH]c3=O)O[C@@H]2COP(=O)(S)O[C@H]2C[C@H](n3cnc4c(N)ncnc43)O[C@@H]2COP(=O)(S)O[C@H]2C[C@H](n3cc(C)c(=O)[nH]c3=O)O[C@@H]2COP(=O)(S)O[C@H]2C[C@H](n3ccc(N)nc3=O)O[C@@H]2CO)[C@H]1OP(=O)(S)OC[C@H]1O[C@@H](n2cnc3c(=O)[nH]c(N)nc32)C[C@@H]1OP(=O)(S)OC[C@H]1O[C@@H](n2cc(C)c(=O)[nH]c2=O)C[C@@H]1OP(=O)(S)OC[C@H]1O[C@@H](n2cc(C)c(=O)[nH]c2=O)C[C@@H]1OP(=O)(S)OC[C@H]1O[C@@H](n2ccc(N)nc2=O)C[C@@H]1OP(=O)(S)OC[C@H]1O[C@@H](n2cc(C)c(=O)[nH]c2=O)C[C@@H]1OP(=O)(S)OC[C@H]1O[C@@H](n2ccc(N)nc2=O)C[C@@H]1OP(=O)(S)OC[C@H]1O[C@@H](n2cc(C)c(=O)[nH]c2=O)C[C@@H]1OP(=O)(S)OC[C@H]1O[C@@H](n2cnc3c(=O)[nH]c(N)nc32)C[C@@H]1OP(=O)(S)OC[C@H]1O[C@@H](n2cc(C)c(=O)[nH]c2=O)C[C@@H]1O (some centres undefined)
- Activity (J774): Active
- Activity (Splenocyte [2]): Active
- Activity (Splenocyte [3]): Active
- Activity (Mus musculus [5]): inactive
- Activity (Mus musculus [6]): inactive
- Activity (Mus musculus [7]): inactive
- Activity (Mus musculus [8]): inactive
- Activity (Mus musculus [9]): Active
- Activity (Mus musculus [10]): Active
- inhibition in vivo at 2 mg/kg (Mus musculus [11]): 50%

- Activity [1]: inactive
SMILES: COC1[C@H](n2cnc3c(=O)[nH]c(N)nc32)O[C@H](COP(=O)(S)O[C@H]2C[C@H](n3cc(C)c(N)nc3=O)O[C@@H]2COP(=O)(S)O[C@H]2C[C@H](n3cnc4c(N)ncnc43)O[C@@H]2COP(=O)(S)O[C@H]2C[C@H](n3cnc4c(=O)[nH]c(N)nc43)O[C@@H]2COP(=O)(S)O[C@H]2C[C@H](n3cc(C)c(=O)[nH]c3=O)O[C@@H]2COP(=O)(S)O[C@H]2C[C@H](n3ccc(N)nc3=O)O[C@@H]2COP(=O)(S)O[C@H]2C[C@H](n3cc(C)c(=O)[nH]c3=O)O[C@@H]2COP(=O)(S)O[C@H]2C[C@H](n3cnc4c(N)ncnc43)O[C@@H]2COP(=O)(S)O[C@H]2C[C@H](n3cc(C)c(=O)[nH]c3=O)O[C@@H]2COP(=O)(S)O[C@H]2C[C@H](n3ccc(N)nc3=O)O[C@@H]2CO)[C@H]1OP(=O)(S)OC[C@H]1O[C@@H](n2cc(C)c(=O)[nH]c2=O)C[C@@H]1OP(=O)(S)OC[C@H]1O[C@@H](n2cc(C)c(=O)[nH]c2=O)C[C@@H]1OP(=O)(S)OC[C@H]1O[C@@H](n2ccc(N)nc2=O)C[C@@H]1OP(=O)(S)OC[C@H]1O[C@@H](n2cc(C)c(=O)[nH]c2=O)C[C@@H]1OP(=O)(S)OC[C@H]1O[C@@H](n2ccc(N)nc2=O)C[C@@H]1OP(=O)(S)OC[C@H]1O[C@@H](n2cc(C)c(=O)[nH]c2=O)C[C@@H]1OP(=O)(S)OC[C@H]1O[C@@H](n2cnc3c(=O)[nH]c(N)nc32)C[C@@H]1OP(=O)(S)OC[C@H]1O[C@@H](n2cc(C)c(=O)[nH]c2=O)C[C@@H]1O (some centres undefined)
- Activity (J774): Active
- Activity (Splenocyte [2]): Active
- Activity (Splenocyte [3]): Active
- Activity (Mus musculus [5]): inactive
- Activity (Mus musculus [6]): inactive
- Activity (Mus musculus [7]): inactive
- Activity (Mus musculus [8]): inactive
- Activity (Mus musculus [9]): Active
- Activity (Mus musculus [10]): Active
- inhibition in vivo at 2 mg/kg (Mus musculus [11]): 14%

From ChEMBL document CHEMBL1152452, “Modifications incorporated in CpG motifs of oligodeoxynucleotides lead to antagonist activity of toll-like receptors 7 and 9” (2009)
